According to ChEMBL document CHEMBL2390928:
Activity calls are given as the source filed them. No cut-off for these calls is given here.

How the values were obtained:
SK-OV-3 [1] = experiment: Cytotoxicity against human SKOV3 cells assessed as growth inhibition after 48 hrs by SRB assay; type: functional, cell-based; settings: SK-OV-3, 48 h
Bos taurus = organism: Bos taurus; experiment: Displacement of [3H]-colchicine from bovine brain tubulin at 5 uM after 10 mins relative to control
Procedure, shortened: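 Electrophoretically homogeneous bovine brain tubulin, 1.0 µM, incubated 10 min at 37 °C with 5.0 µM [3H]colchicine and 5.0 µM inhibitor; colchicine binding inhibition expressed as percent ± SD.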

[2] = Inhibition of bovine brain tubulin assembly after 20 mins by spectrophotometric analysis; design: species or system Bos taurus
Procedure, shortened: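 Electrophoretically homogeneous bovine brain tubulin is used at 10 µM (1.0 mg/mL) with varying inhibitor concentrations. After 15 min preincubation at 30 °C, 0.4 mM GTP is added.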

HeLa [3] = experiment: Resistance ratio of IC50 for human HeLa cells expressing beta-3 tubulin to IC50 for human HeLa cells; type: functional
Procedure, shortened: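 HeLa WT βIII cells are HeLa cells transfected with the βIII-tubulin gene. IC50 in this line and in parental HeLa is taken from the sulforhodamine B assay (3–5 independent experiments). Rr is the βIII-line IC50 divided by the parental HeLa IC50.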

SK-OV-3 [4] = experiment: Resistance ratio of IC50 for human SKOV3 cells expressing MDR1 to IC50 for human SKOV3 cells; type: functional
Procedure, shortened: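 Relative resistance (Rr) is the IC50 in Pgp-expressing SK-OV-3 MDR-1-6/6 cells divided by the IC50 in parental SK-OV-3 cells.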

MDA-MB-435 [5] = experiment: Cytotoxicity against human MDA-MB-435 cells assessed as growth inhibition after 48 hrs by SRB assay; type: functional, cell-based; settings: MDA-MB-435, 48 h
[6] = Induction of interphase microtubule depolymerization in rat A10 cells after 18 to 24 hrs by indirect immunofluorescence assay; type: cell-based
Procedure, shortened: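 Rat aortic smooth muscle A-10 cells are treated for 18 h, fixed in cold methanol, and stained for microtubules with a β-tubulin antibody by indirect immunofluorescence. […] It is computed per experiment over a wide concentration range, from at least 3 independent experiments, and reported as mean ± SD.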

HeLa [7] = experiment: Cytotoxicity against human HeLa cells assessed as growth inhibition after 48 hrs by SRB assay; type: functional, cell-based
[8] = Ratio of EC50 for induction of microtubule depolymerization in rat A10 cells to IC50 for human MDA-MB-435 cells
Procedure, shortened: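 This ratio divides the A-10 EC50 by the MDA-MB-435 melanoma IC50. […] The IC50 is from the sulforhodamine B proliferation assay, 3–5 independent experiments.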

OVCAR-3 = experiment: Growth inhibition of human OVCAR3 cells; type: functional
HL-60(TB) = experiment: Growth inhibition of human HL-60(TB) cells; type: functional
MDA-MB-231 = experiment: Growth inhibition of human MDA-MB-231 cells; type: functional
MDA-MB-435 [9] = experiment: Growth inhibition of human MDA-MB-435 cells; type: functional
NCI-H460 = experiment: Growth inhibition of human NCI-H460 cells; type: functional
[10] = Growth inhibition of human EKVX cells; type: functional
NCI-H226 = experiment: Growth inhibition of human NCI-H226 cells; type: functional
[11] = Growth inhibition of human HCC2998 cells; type: functional; settings: HCC 2998
COLO 205 = experiment: Growth inhibition of human COLO205 cells; type: functional
A498 = experiment: Growth inhibition of human A498 cells; type: functional
SR = experiment: Growth inhibition of human SR cells; type: functional
BT-549 = experiment: Growth inhibition of human BT549 cells; type: functional
MDA-MB-435 [12] = experiment: Cell cycle arrest in human MDA-MB-435 cells assessed as increase in accumulation at G2/M phase at 44.1 to 73.5 nM after 18 hrs by FACS flow cytometric analysis; type: functional, cell-based
Procedure, shortened: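 Cells harvested, stained with Krishan's reagent (propidium iodide), analysed by flow cytometry; propidium iodide intensity plotted against event count to give cell cycle distribution.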

KM12 = experiment: Growth inhibition of human KM12 cells; type: functional
U-251 = experiment: Growth inhibition of human U251 cells; type: functional
HT-29 = experiment: Growth inhibition of human HT-29 cells; type: functional
SW-620 = experiment: Growth inhibition of human SW620 cells; type: functional
SN12C = experiment: Growth inhibition of human SN12C cells; type: functional
HOP-62 = experiment: Growth inhibition of human HOP62 cells; type: functional
Malme-3M = experiment: Growth inhibition of human MALME-3M cells; type: functional
NCI-H522 = experiment: Growth inhibition of human NCI-H522 cells; type: functional
M14 = experiment: Growth inhibition of human M14 cells; type: functional
786-0 = experiment: Growth inhibition of human 786-0 cells; type: functional
OVCAR-5 = experiment: Growth inhibition of human OVCAR5 cells; type: functional
HCT-15 = experiment: Growth inhibition of human HCT15 cells; type: functional
SK-MEL-5 = experiment: Growth inhibition of human SK-MEL-5 cells; type: functional
TK-10 = experiment: Growth inhibition of human TK10 cells; type: functional
ACHN = experiment: Growth inhibition of human ACHN cells; type: functional
RXF 393 = experiment: Growth inhibition of human RXF393 cells; type: functional
UO-31 = experiment: Growth inhibition of human UO31 cells; type: functional
MDA-MB-468 = experiment: Growth inhibition of human MDA-MB-468 cells; type: functional
LOX IMVI = experiment: Growth inhibition of human LOXIMVI cells; type: functional
SNB-19 = experiment: Growth inhibition of human SNB19 cells; type: functional
DU-145 = experiment: Growth inhibition of human DU145 cells; type: functional
HCT-116 = experiment: Growth inhibition of human HCT116 cells; type: functional
A549 = experiment: Growth inhibition of human A549 cells; type: functional
Hs-578T = experiment: Growth inhibition of human Hs578T cells; type: functional
SF-295 = experiment: Growth inhibition of human SF295 cells; type: functional
SF-268 = experiment: Growth inhibition of human SF268 cells; type: functional
CCRF-CEM = experiment: Growth inhibition of human CCRF-CEM cells; type: functional
MOLT-4 = experiment: Growth inhibition of human MOLT4 cells; type: functional
HOP-92 = experiment: Growth inhibition of human HOP92 cells; type: functional
SK-MEL-2 = experiment: Growth inhibition of human SK-MEL-2 cells; type: functional
SK-OV-3 [13] = experiment: Growth inhibition of human SKOV3 cells; type: functional
SK-MEL-28 = experiment: Growth inhibition of human SK-MEL-28 cells; type: functional
OVCAR-4 = experiment: Growth inhibition of human OVCAR4 cells; type: functional
SNB-75 = experiment: Growth inhibition of human SNB75 cells; type: functional
NCI-H322M = experiment: Growth inhibition of human NCI-H322M cells; type: functional
[14] = Growth inhibition of human NCI-ADR-RES cells; type: functional
PC-3 = experiment: Growth inhibition of human PC3 cells; type: functional
SF-539 = experiment: Growth inhibition of human SF539 cells; type: functional
K562 = experiment: Growth inhibition of human K562 cells; type: functional
OVCAR-8 = experiment: Growth inhibition of human OVCAR8 cells; type: functional
RPMI-8226 = experiment: Growth inhibition of human RPMI8226 cells; type: functional
UACC-62 = experiment: Growth inhibition of human UACC62 cells; type: functional
MCF7 = experiment: Growth inhibition of human MCF7 cells; type: functional
NCI-H23 = experiment: Growth inhibition of human NCI-H23 cells; type: functional

`CC(=O)O[C@H]1C(=O)[C@@]2(C)[C@H]([C@H](OC(=O)c3ccccc3)[C@]3(O)C[C@H](OC(=O)[C@H](O)[C@@H](NC(=O)c4ccccc4)c4ccccc4)C(C)=C1C3(C)C)[C@]1(OC(C)=O)CO[C@@H]1C[C@@H]2O` [PACLITAXEL] gave an IC50 (SK-OV-3 [1]) of 4.4 nM.

`CCOc1ccc(N(C)c2nc(N)nc3[nH]c4ccccc4c23)cc1` showed an inhibition (Bos taurus) of 82%, an IC50 [2] of 1700 nM and an IC50 (SK-OV-3 [1]) of 23 nM. The “Ratio IC50” value (HeLa [3]) was 0.8, the “Ratio IC50” value (SK-OV-3 [4]) was 1.3 and the IC50 (MDA-MB-435 [5]) was 14.4 nM. For the same compound, the EC50 [6] was 83 nM, the IC50 (HeLa [7]) was 23.1 nM and the Ratio [8] was 6.5.

For `COc1ccc(N(C)c2nc(N)nc3[nH]c4ccccc4c23)cc1`, the inhibition (Bos taurus) was 84%, the GI50 (OVCAR-3) was 12.9 nM and the GI50 (HL-60(TB)) was 32.2 nM. The GI50 (MDA-MB-231) was 64.6 nM, the GI50 (MDA-MB-435 [9]) was under 10 nM and the GI50 (NCI-H460) was 30 nM. The GI50 [10] was 16.7 nM, the GI50 (NCI-H226) was 133 nM and the IC50 [2] was 1400 nM. For the same compound, the GI50 [11] was 23.6 nM, the IC50 (SK-OV-3 [1]) was 27.6 nM and the GI50 (COLO 205) was 25.8 nM. The GI50 (A498) was 15.8 nM, the GI50 (SR) was under 10 nM and the GI50 (BT-549) was 94.5 nM. The Activity (MDA-MB-435 [12]) was “Active”, the GI50 (KM12) was 13.2 nM and the GI50 (U-251) was 37.3 nM. For the same compound, the GI50 (HT-29) was 31 nM, the GI50 (SW-620) was 19 nM and the GI50 (SN12C) was 80.1 nM. It also gave a GI50 (HOP-62) of 40 nM, a GI50 (Malme-3M) of 304 nM and a GI50 (NCI-H522) of under 10 nM. The GI50 (M14) was 16.6 nM, the GI50 (786-0) was 49 nM and the GI50 (OVCAR-5) was 51.2 nM. For the same compound, the GI50 (HCT-15) was 26.1 nM, the GI50 (SK-MEL-5) was 32.3 nM and the GI50 (TK-10) was 56.2 nM. For the same compound, the GI50 (ACHN) was 89.6 nM, the GI50 (RXF 393) was 16.9 nM and the IC50 (MDA-MB-435 [5]) was 14.7 nM. The GI50 (UO-31) was 53.7 nM, the GI50 (MDA-MB-468) was 26.9 nM and the GI50 (LOX IMVI) was 68.4 nM. It also gave a GI50 (SNB-19) of 50.9 nM, a GI50 (DU-145) of 31.4 nM and a GI50 (HCT-116) of 29.8 nM. The GI50 (A549) was 36.4 nM, the GI50 (Hs-578T) was 11.5 nM and the GI50 (SF-295) was 26 nM. For the same compound, the GI50 (SF-268) was 37.7 nM, the GI50 (CCRF-CEM) was 41.1 nM and the GI50 (MOLT-4) was 47.7 nM. The GI50 (HOP-92) was 242 nM, the GI50 (SK-MEL-2) was 19.7 nM and the GI50 (SK-OV-3 [13]) was 29.9 nM. For the same compound, the GI50 (SK-MEL-28) was under 10 nM, the GI50 (OVCAR-4) was 52.7 nM and the GI50 (SNB-75) was 12.7 nM. The GI50 (NCI-H322M) was 64.2 nM, the GI50 [14] was 11.5 nM and the GI50 (PC-3) was 44.3 nM. For the same compound, the GI50 (SF-539) was 24.2 nM, the EC50 [6] was 105 nM and the IC50 (HeLa [7]) was 21.3 nM. The GI50 (K562) was under 10 nM, the GI50 (OVCAR-8) was 42.3 nM and the GI50 (RPMI-8226) was 41.1 nM. The GI50 (UACC-62) was 27 nM, the GI50 (MCF7) was 16.4 nM and the GI50 (NCI-H23) was 31.8 nM.

Work on `COc1ccc(/C=C\c2cc(OC)c(OC)c(OC)c2)cc1O` [COMBRETASTATIN A4] yielded an IC50 (SK-OV-3 [1]) of 9.7 nM, an EC50 [6] of 13 nM and an IC50 (HeLa [7]) of 4.7 nM.

`CCN(c1ccc(OC)cc1)c1nc(N)nc2[nH]c3ccccc3c12` gave an inhibition (Bos taurus) of 76%, an IC50 [2] of 1700 nM and an IC50 (SK-OV-3 [1]) of 53 nM. For the same compound, the “Ratio IC50” value (HeLa [3]) was 1.4, the “Ratio IC50” value (SK-OV-3 [4]) was 1.4 and the IC50 (MDA-MB-435 [5]) was 23.5 nM. It also gave an EC50 [6] of 198 nM, an IC50 (HeLa [7]) of 32.8 nM and a Ratio [8] of 8.4.

With `COc1ccc(N(C)c2nc(C)nc3[nH]ccc23)cc1` the inhibition (Bos taurus) was 70% and the IC50 [2] was 2600 nM.
